According to ChEMBL document CHEMBL1240484, “New 4H-chromen-4-one and 2H-chromene derivatives as anti-picornavirus capsid-binders” (Bioorg Med Chem, 2010):
Active and inactive are the calls of the source. The calls are words filed in the database; no cut-off is given here.

What was measured:
rhinovirus B14 [1] = experiment: Antiviral activity against Human rhinovirus 14 infected in human HeLa cells after 3 days by plaque reduction assay; format: functional, organism-based; settings: for IC50: Rhinovirus B, 72 h
Summary of the method: (§1)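 HeLa monolayers infected with ATCC HRV 14 or 1B at about 100 plaques per well, 1 h adsorption at 33 °C. Inoculum removed, then plaque overlay with fourfold drug dilutions from the MNTC. Three days at 33 °C, neutral red (0.2 mg/mL, PBS pH 7.4) staining and plaque count, triplicate wells. IC50 from log dose vs % reduction relative to mock-treated control. Otherwise % inhibition at MNTC is reported.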

[2] = Therapeutic index, ratio of TC50 for human HeLa cells to IC50 for HRV 1B; format: cell-based; settings: read-out: TI
Summary of the method: (§2)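 Therapeutic index calculated as TC50 for HeLa cells (XTT, 3 days) divided by IC50 for plaque reduction of HRV 14 or HRV 1B in HeLa cells.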

[3] = Cytotoxicity against human HeLa cells assessed as maximum non-cytotoxic concentration after 3 days by XTT assay; format: cell-based
Summary of the method: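 HeLa cells seeded at 2 × 10³ per well with twofold compound dilutions from the maximum soluble concentration, quadruplicate wells, 37 °C in 5% CO2 for 3 days until controls were confluent. XTT added (final 0.15 mg/mL) for 4 h, absorbance read at 492 nm with 690 nm reference. Morphology also scored microscopically. […] MNTC is the highest dose with no toxicity or growth reduction.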

rhinovirus A1B [4] = experiment: Antiviral activity against Human rhinovirus 1B infected in human HeLa cells after 3 days by plaque reduction assay; format: functional, organism-based; settings: for IC50: Rhinovirus A, 72 h; summary of the method: as §1
Enterovirus A71 [5] = experiment: Antiviral activity against Human enterovirus 71 infected in human Hep2 cells at maximum non-cytotoxic concentration […] by plaque reduction assay; format: functional, HEp-2
[6] = Cytotoxicity against human Hep2 cells assessed as maximum non-cytotoxic concentration after 3 days by XTT assay; format: cell-based, HEp-2
Summary of the method: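 Hep-2 cells grown in high-glucose DMEM, seeded at 2 × 10³ per well with twofold dilutions from the maximum soluble concentration, quadruplicate wells, 3 days at 37 °C in 5% CO2. XTT (final 0.15 mg/mL) for 4 h, read at 492/690 nm, plus microscopic scoring. MNTC is the highest dose causing no toxic effect or growth reduction.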

rhinovirus B14 [7] = experiment: Antiviral activity against Human rhinovirus 14 infected in human HeLa cells at maximum non-cytotoxic concentration after 3 days by plaque reduction assay; format: functional; summary of the method: as §1
Enterovirus A71 [8] = experiment: Antiviral activity against Human enterovirus 71 infected in human Hep2 cells after 2 days by plaque reduction assay; format: functional, organism-based; settings: for IC50: Enterovirus A, HEp-2, 48 h; for Activity: HEp-2
Summary of the method: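 Inoculum removed, then plaque overlay with fourfold drug dilutions starting from the MNTC. Two days at 37 °C, neutral red (0.2 mg/mL in PBS pH 7.4) staining, plaques counted, triplicate wells. IC50 taken from log dose vs % plaque reduction.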

[9] = Cytotoxicity against human HeLa cells after 3 days by XTT assay; format: cell-based; settings: read-out: TC50
Summary of the method: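 HeLa cells seeded at 2 × 10³ per well with twofold compound dilutions from the maximum soluble concentration, quadruplicate wells, 37 °C in 5% CO2 for 3 days until controls were confluent. Morphology also scored microscopically. MNTC is the highest dose with no toxicity or growth reduction.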

rhinovirus A1B [10] = experiment: Antiviral activity against Human rhinovirus 1B infected in human HeLa cells assessed as reduction of viral yeild at 20 uM treated 30 mins after virus infection measured after 10 hrs by plaque reduction assay; format: functional; design: scale not given: the % may be the effect or the level left
Summary of the method: (§3)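 One-step growth of HRV 1B in confluent HeLa cells, multiplicity of five, attachment 1 h at 4 °C, then three PBS washes (time 0). Compound at 20 µM present throughout, during adsorption only, or added or removed at 0.5, 1, 2 or 4 h p.i. Incubation at 33 °C to 10 h p.i., three freeze-thaw cycles, supernatant titred by plaque assay on HeLa cells.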

rhinovirus A1B [11] = experiment: Antiviral activity against Human rhinovirus 1B infected in human HeLa cells assessed as inhibition of viral replication at 20 uM after 10 hrs by plaque reduction assay; format: functional; design: scale not given: the % may be the effect or the level left; summary of the method: as §3
rhinovirus A1B [12] = experiment: Antiviral activity against Human rhinovirus 1B infected in human HeLa cells assessed as virus inactivation at 20 uM at 33 degC after 1 hr by plaque reduction assay (reference value: 2.86 x 10^7 PFU/ml)
rhinovirus A1B [13] = experiment: Antiviral activity against Human rhinovirus 1B infected in human HeLa cells assessed as reduction of viral yeild at 20 uM treated immediately after virus infection measured >1 hr after washout by plaque reduction assay; format: functional, organism-based; summary of the method: as §3
rhinovirus A1B [14] = experiment: Antiviral activity against Human rhinovirus 1B infected in human HeLa cells assessed as reduction of viral yeild at 20 uM treated 1 hr after virus infection measured after 10 hrs by plaque reduction assay; format: functional; design: scale not given: the % may be the effect or the level left; summary of the method: as §3
[15] = Therapeutic index, ratio of TC50 for human HeLa cells to IC50 for HRV 14; format: cell-based; settings: read-out: TI; summary of the method: as §2
rhinovirus A1B [16] = experiment: Antiviral activity against Human rhinovirus 1B infected in human HeLa cells assessed as reduction of viral yeild at 20 uM treated immediately after virus infection measured 30 mins after washout by plaque reduction assay; format: functional; design: scale not given: the % may be the effect or the level left; summary of the method: as §3
rhinovirus A1B [17] = experiment: Antiviral activity against Human rhinovirus 1B infected in human HeLa cells assessed as reduction of viral yeild at 20 uM treated 2 to 4 hrs after virus infection measured after 10 hrs by plaque reduction assay; format: functional, organism-based; summary of the method: as §3
rhinovirus A1B [18] = experiment: Antiviral activity against Human rhinovirus 1B infected in human HeLa cells assessed as reduction of viral yeild at 20 uM treated 1 hr before infection measured after 10 hrs by plaque reduction assay; format: functional, organism-based; summary of the method: as §3
rhinovirus A1B [19] = experiment: Antiviral activity against Human rhinovirus 1B infected in human HeLa cells assessed as virus stabilization at 20 uM at 56 degC after 1 hr by plaque reduction assay (reference value: 3.5 x 10^7 PFU/ml); format: functional
Summary of the method: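 HRV 1B held with or without 20 µM compound for 1 h at 33 °C, then heated 20 min at 56 °C (pH 7.2) and chilled on ice. Serial 10-fold dilution and plaque titration on HeLa monolayers.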

rhinovirus A1B [20] = experiment: Antiviral activity against Human rhinovirus 1B infected in human HeLa cells assessed as reduction of viral yeild at 20 uM treated immediately after virus infection measured after 10 hrs by plaque reduction assay; format: functional; design: scale not given: the % may be the effect or the level left; summary of the method: as §3
rhinovirus A1B [21] = experiment: Antiviral activity against Human rhinovirus 1B infected in human HeLa cells assessed as reduction of viral yeild at 20 uM after 1 hr by plaque reduction assay; format: functional; design: scale not given: the % may be the effect or the level left

| IC50 (rhinovirus B14 [1]) [µM] | IC50 (rhinovirus A1B [4]) [µM] | IC50 (Enterovirus A71 [8]) [µM] | SMILES | Activity (rhinovirus B14 [1]) | selectivity ratio [2] | MNTC at 72 h [3] [µM] | Activity (rhinovirus A1B [4]) | inhibition (INH) (Enterovirus A71 [5]) [%] | MNTC at 72 h [6] [µM] | inhibition (INH) (rhinovirus B14 [7]) [%] | Activity (Enterovirus A71 [8]) | CC50 at 72 h [9] [µM] | other results |
| --- | --- | --- | --- | --- | --- | --- | --- | --- | --- | --- | --- | --- | --- |
| > 12.5 | 6.27 | > 12.5 | Clc1ccc2c(c1)C=C(/C=C/C=C/c1ccccc1)CO2 | Dose-dependent effect | 3.99 | 12.5 | Dose-dependent effect | 25.4 | 12.5 | 37.2 | Dose-dependent effect | 25 |  |
| 1.38 | 0.2 | > 12.5 | C1=C(/C=C/c2ccccc2)COc2ccccc21 | Dose-dependent effect | 250 | 25 | Dose-dependent effect | 36.1 | 12.5 |  | Dose-dependent effect | 50 | Activity (rhinovirus A1B [10]): 90%; Activity (rhinovirus A1B [11]): 92%; PFU/ml (rhinovirus A1B [12]): 26600000; Activity (rhinovirus A1B [13]): Active; Activity (rhinovirus A1B [14]): 7.7%; selectivity ratio [15]: 36.2; Activity (rhinovirus A1B [16]): 91.8%; Activity (rhinovirus A1B [17]): inactive; Activity (rhinovirus A1B [18]): inactive; log10PFU/ml (rhinovirus A1B [19]): 2.1; Activity (rhinovirus A1B [20]): 91.4%; Activity (rhinovirus A1B [21]): 91.7% |
| > 3.12 | 0.71 | > 3.12 | O=c1c(/C=C/C=C/c2ccc(Cl)cc2)coc2ccc(Cl)cc12 | Dose-dependent effect | 8.8 | 3.12 | Dose-dependent effect | 46.6 | 3.12 | 36.2 | Dose-dependent effect | 6.25 |  |
| > 25 | 3.22 | > 25 | O=c1c(/C=C/c2ccccc2)coc2ccc(Cl)cc12 | Dose-dependent effect | 15.5 | 25 | Dose-dependent effect | 37 | 25 | 33.1 | Dose-dependent effect | 50 |  |
| > 6.25 | 0.54 | > 6.25 | Clc1ccc(/C=C/C=C/C2=Cc3cc(Cl)ccc3OC2)cc1 | Dose-dependent effect | 23.1 | 6.25 | Dose-dependent effect | 39.1 | 6.25 | 12.8 | Dose-dependent effect | 12.5 |  |
| > 50 | 1.6 | > 50 | O=c1c(/C=C/C=C/c2ccccc2)coc2ccc(Cl)cc12 | Dose-dependent effect | 62.5 | 50 | Dose-dependent effect | 46.7 | 50 | 48.3 | Dose-dependent effect | 100 |  |
| > 3.12 | 3.1 | > 3.12 | Clc1ccc(/C=C/C=C/C2=Cc3ccccc3OC2)cc1 | Dose-dependent effect | 2 | 3.12 | Dose-dependent effect | 32.9 | 3.12 | 30.4 | Dose-dependent effect | 6.25 |  |
